Screening results from PubChem BioAssay.
Rows were chosen to be rich in hits. Some 2% of all compounds tested hit in one or more screens of this group.
Apaf-1 inh – inhibitors of human Apaf-1 apoptosome; reconstituted apoptosome caspase-3 activity, DEVD-Rh110 fluorescence; hit rate 0.71% among 330,000; O14727; inhibition, % at 20 µM; AID 489030; active = inhibition of at least 40% at 20 µM
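Material: reconstituted apoptosome with Apaf-1, cytochrome c, caspase-9, procaspase-3, dATP; medium: pH 7.5 Hepes buffer with CHAPS, BSA, DTT; also added: cytochrome c and DEVD-Rh110 substrate; timing: 30 min plus 50 min, RT; signal: Rh110 fluorescence intensity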
CTSL1 counter – counter-screen for PFM18AAP inhibitors: inhibitors of F. hepatica cathepsin L1; hit rate 0.49% among 300,000; inhibition, % at 5.96 µM; recombinant F. hepatica cathepsin L1, Z-Leu-Arg-MCA fluorescence;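 active = inhibition above the mean of all tested compounds plus 3 SD, set per screening campaign, cut at about 17% in these data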
PAD4 FP inh – PAD4 (human) enzyme inhibition; Q9UM07; recombinant PAD4, RCA probe fluorescence polarization; inhibition, % at 6.36 µM; hit rate 0.41% among 330,000;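 active = percent inhibition above a cutoff equal to the mean of all tested compounds plus 3 SD, cut at about 15% in these data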
PP5 primary – PP5 (human) phosphatase inhibition | P53041 | purified PP5c, OMFP substrate fluorescence | inhibition, % at 6.7 µM | hit rate 0.18% among 320,000 | AID 1987;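 active = inhibition above the campaign's mean inhibition across all tested compounds plus 3 SD, cut at about 9.5% in these data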
UCH37 DUB inh – blocks the human deubiquitinase UCH37; AID 588478; purified proteasome/UCH37, Ub-AMC cleavage fluorescence; Q9Y5K5; inhibition, % (concentration not given with the values); hit rate 0.33% among 330,000;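 active = mean inhibition over replicate wells above about 20%, limit read from the data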
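Material: human UCH37 enzyme supplied as purified proteasome complex. Measure: % inhibition of Ub-AMC cleavage fluorescence. Medium: pH 7.4 Tris-HCl (50 mM) with ovalbumin, ATP-MgCl2, DTT. Times: 30 min preincubation with enzyme, 25 min cleavage at room temperature. Detection: AMC fluorescence intensity at 355/460 nm.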
GSTO1 inh – GSTO1 inhibition, counter-screen for RBBP9 inhibitors | inhibition, % at 5.96 µM | hit rate 1.1% among 300,000 | recombinant GSTO1, activity-based probe fluorescence polarization | AID 1974;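 active = inhibition above the campaign mean inhibition plus 3 SD, cut at about 35% in these data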
GSTO1 inh conf – confirmation of human GSTO1 inhibitors; shares compounds with GSTO1 inh; recombinant GSTO1, probe fluorescence polarization; inhibition, % at 5.96 µM; hit rate 54% among 2,400; AID 2176;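 active = inhibition above the primary screen's cutoff, its mean inhibition plus 3 SD, cut at about 35% in these data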;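 note: loss of polarization as inhibitors block binding of rhodamine sulfonate ester activity probe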
GSTO1 ABPP inh – inhibitors of recombinant human GSTO1; shares compounds with GSTO1 inh; inhibition, % at 1 µM; AID 463110; hit rate 30% among 130; gel ABPP SE-Rh probe fluorescence;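 active = inhibition of the enzyme GSTO1 above about 75%, limit read from the data; inactive = inhibition below that limit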
PAD4 confirm – PAD4 (human) inhibition, confirmed | shares compounds with PAD4 FP inh | recombinant PAD4, RCA probe fluorescence polarization | inhibition, % at 6.36 µM | hit rate 28% among 1,200 | AID 488796;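 active = mean inhibition across replicates above the hit cutoff set by the earlier primary screen, cut at about 15% in these data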;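 note: inhibitors block active-site labeling by the probe so polarization falls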
Apaf-1 inh conf2 – Apaf-1 inhibition, single-dose confirmed | inhibition, % at 20 µM | shares compounds with Apaf-1 inh | reconstituted apoptosome, caspase-3 DEVD-Rh110 fluorescence | hit rate 25% among 1,800;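 active = mean inhibition of at least 40% at 20 µM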
Rh110 interf inh – counter-screen for Apaf-1 inhibitors: fluorescence interference | shares compounds with Apaf-1 inh | Rh110 fluorescence interference, quenched caspase reaction | activation (fluorescence interference), % at 20 µM | 1,800 tested, under 10 active;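 active = signal rise of 40% or more at 20 µM, treated as a fluorescence artifact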
Fluor interf inh – counter-screen for Apaf-1 inhibitors: fluorescence interference, dose response; shares compounds with Apaf-1 inh; fluorescence interference counterscreen, Apaf-1 assay format; IC50, µM; 460 tested, under 10 active; call rule not given here
A number is an active result; 0 = inactive; - = not tested or not shown.

SMILES | Apaf-1 inh | CTSL1 counter | PAD4 FP inh | PP5 primary | UCH37 DUB inh | GSTO1 inh | GSTO1 inh conf | others
O=c1[nH]c(O)c(N=Nc2ccc(S(=O)(=O)N3CCOCC3)cc2)c(=O)[nH]1 | 0 | 0 | 0 | 0 | 0 | 37.9 | 46.1
c1ccc(-c2[nH]c(-c3ccccc3)[n+](CC3CO3)c2-c2ccccc2)cc1 (configuration not stated) | 0 | 0 | 0 | 0 | 0 | 84.3 | 84.4 | GSTO1 ABPP inh=0
CCCN1CCc2cc(O)cc3c2[C@H]1Cc1ccc(O)c(O)c1-3 | 44.7 | 0 | 17.6 | 0 | 0 | 88.9 | 0 | PAD4 confirm=0
CCCCn1c(NS(=O)(=O)c2ccccc2)c(C(=O)OCC)c2nc3ccccc3nc21 | - | 0 | 63.4 | 0 | 0 | 66.0 | 66.0 | PAD4 confirm=0
CC(=O)N/C(=C\c1ccccc1)C(=O)OC(C)C(=O)c1ccccc1 (configuration not stated) | 0 | 0 | 0 | 0 | 0 | 0 | -
ON=C1CCC2CN(C3CCCCC3)CC2C1 (configuration not stated) | - | - | - | - | 0 | - | -
CC(C)(C)c1ccc(C(=O)OCC(=O)N2CCC(c3ccccc3)=N2)cc1 | 0 | - | 0 | 0 | 0 | - | -
COc1cc2c(cc1O)[C@@H]1Cc3ccc(OC)c(O)c3CN1CC2 | 93.0 | 65.5 | 0 | 0 | 0 | 69.4 | 0 | Apaf-1 inh conf2=58.3;Rh110 interf inh=0;Fluor interf inh=0
CCOCN(C(=O)CCl)c1c(C)cccc1CC | 0 | 0 | 0 | 0 | 0 | 83.4 | 92.3 | GSTO1 ABPP inh=0
CCN1CCN(Cc2cc3c(cc2[N+](=O)[O-])OCO3)CC1 | 0 | 0 | 0 | 0 | 0 | 37.9 | 0
O=c1c2ccccc2nc(/C=C/c2ccc(O)c(O)c2)n1-c1ccccc1 | 0 | 0 | 0 | 0 | 0 | 44.1 | 0
COc1ccc2[nH]c3c(c2c1)CCNC3 | 0 | 0 | 0 | 0 | 0 | 0 | -
O=[N+]([O-])c1cc2c(cc1CNCCc1ccc3c(c1)OCO3)OCO2 | 0 | 0 | 0 | 0 | - | 0 | -
COP(=O)(OC)C(O)C(Cl)(Cl)Cl (configuration not stated) | 0 | 0 | 0 | 0 | - | 44.2 | 0
COc1ccc(OC)c(N2C(=O)NC(=O)/C(=C\c3ccc([N+](=O)[O-])s3)C2=O)c1 | 0 | 0 | 0 | 0 | 0 | 39.8 | 0
NC(=S)NN=Cc1coc2ccccc2c1=O | - | - | - | - | 0 | - | -
Oc1cccc2nc3ccccc3nc12 | 0 | 0 | 0 | 0 | 0 | 70.3 | 0
COc1cc2c(cc1O)C[C@H]1c3c(cc(O)c(OC)c3-2)CCN1C | 0 | 0 | 0 | 0 | 0 | 0 | -
CN1CCc2cc(O)cc3c2[C@H]1Cc1ccc(O)c(O)c1-3 | 0 | 0 | 0 | 0 | 0 | 99.0 | 0
O=C(NC1(C(F)(F)F)Oc2ccc(Cl)cc2O1)N1CCC2(CC1)OCCO2 (configuration not stated) | 0 | 0 | 0 | 0 | 0 | 62.5 | 0
CC(CC(c1ccccc1)c1c(O)c2ccccc2oc1=O)=NNC(N)=S (configuration not stated) | - | - | - | - | 0 | - | -
CC1CCCN(C(=O)CN2C3CCC2CC(O)(c2ccc(F)cc2)C3)C1 (configuration not stated) | 0 | 0 | 0 | 0 | 0 | 0 | -
CCC(C)NC(=O)c1c(N)n(CC2CCCO2)c2nc3ccccc3nc12 (configuration not stated) | 94.5 | 0 | 0 | 0 | 0 | 38.4 | 57.8 | Apaf-1 inh conf2=55.5;Rh110 interf inh=0;Fluor interf inh=0
O=C(CCl)NCC1CCCO1 (configuration not stated) | 0 | 0 | 0 | 0 | 0 | 51.4 | 65.0
C[C@H]1CC=C[C@H]2[C@H](O)[C@H](C)[C@@](C)(O)[C@H]3[C@H](Cc4ccccc4)NC(=O)[C@]32[C@H](O)C=C[C@](C)(O)C1 | - | - | - | - | 0 | - | -
SMILES | Apaf-1 inh | CTSL1 counter | PAD4 FP inh | PP5 primary | UCH37 DUB inh | GSTO1 inh | GSTO1 inh conf | others
O=C(NC1(C(F)(F)F)Oc2ccccc2O1)N1CCC2(CC1)OCCO2 | 0 | 0 | 0 | 0 | 0 | 42.0 | 0
CC(C)CCNC(=O)c1c(N)n(CC2CCCO2)c2nc3ccccc3nc12 (configuration not stated) | 91.3 | 0 | 0 | 0 | 0 | 54.3 | 57.1
CC1CCCN(C(=O)CCl)C1 (configuration not stated) | 0 | 0 | 0 | 0 | 0 | 66.3 | 84.3 | GSTO1 ABPP inh=0
NC(=NN=Cc1ccc(O)cc1)N[N+](=O)[O-] | - | - | - | - | 0 | - | -
COc1ccc(C2C3=C(CC(C)(C)CC3=O)Oc3ncn4nc(-c5ccccc5)nc4c32)cc1 (configuration not stated) | - | - | - | - | 0 | - | -
O=P1(Oc2ccccc2)C[C@@H](O)[C@@H](O)[C@H](COCc2ccccc2)O1 (some centres not stated) | 0 | 0 | 0 | 0 | 0 | 72.6 | 0
CCOC(=O)C(CCCN(CC)CC)=NO | - | - | - | - | 0 | - | -
C=CCn1c(O)c(C(CC)=Nc2ccc(N(C)C)cc2)c(=O)[nH]c1=O | 0 | 0 | 29.6 | 0 | 0 | 65.1 | 0 | PAD4 confirm=0
C[C@H]1CCCC(=O)CCCC=Cc2cc(O)cc(O)c2C(=O)O1 | - | - | - | - | 0 | - | -
COC[C@]12CN(C)C3C4[C@H](OC)C1C3([C@@H](OC)C[C@H]2O)[C@@H]1C[C@@]2(O)[C@H](OC(=O)c3ccccc3)[C@@H]1[C@]4(OC(C)=O)[C@@H](O)[C@@H]2OC | - | - | - | - | 0 | - | -
COc1ccc(OC(=O)N(C)C)c(CN(C)C)c1 | 0 | 0 | 0 | 0 | 0 | 0 | -
COP(=O)(OC)C(NS(=O)(=O)c1ccccc1)C(Cl)(Cl)Cl (configuration not stated) | 0 | 0 | 0 | 0 | 0 | 0 | -
Cc1ccccc1NC(=O)CCl | 0 | 0 | 0 | 0 | 0 | 62.9 | 78.2
CCCCn1c(N)c(C(=O)NCCN2CCOCC2)c2nc3ccccc3nc21 | 0 | 0 | 0 | 0 | 0 | 0 | -
CCCCC(=NO)c1c(C)[nH]c2ccccc12 | - | - | - | - | 0 | - | -
O=C(c1ccco1)N1CCN(S(=O)(=O)c2cccc([N+](=O)[O-])c2)CC1 | 0 | 0 | 0 | 0 | 0 | 0 | -
